Platelet DG rel: inhibitors of platelet dense granule secretion, primary screen, cell-based, MLPCN, human platelets; inhibition, %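 (compounds screened at 7.5 µM in platelet-rich plasma)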; human platelet-rich plasma, SFLLRN dense granule ATP release, luminescence; AID 1663, 2009; 0.22% of 300,000 active;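 active means mean replicate score, as percent of positive control, at or above 50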
SENP8 block-1: human SENP8 protease inhibitors, primary screen, biochemical, fluorescence, Nedd8 protein substrate, uHTS | Sentrin-specific protease 8 (Homo sapiens), Q96LD8 | recombinant SENP8 | inhibition, % at 20 µM | 0.64% of 360,000 active; in the data active means inhibition mostly above about 40%, no sharp cut-off; inactive means mostly below about 27%
Target sequence (Q96LD8 whole entry, looked up): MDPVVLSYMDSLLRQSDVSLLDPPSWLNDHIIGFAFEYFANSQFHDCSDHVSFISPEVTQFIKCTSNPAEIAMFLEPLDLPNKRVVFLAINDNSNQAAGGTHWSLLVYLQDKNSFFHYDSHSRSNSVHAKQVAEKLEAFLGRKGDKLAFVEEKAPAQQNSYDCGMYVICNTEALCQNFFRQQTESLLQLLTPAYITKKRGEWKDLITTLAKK
SENP8 block-2: SENP8 protease inhibitors, primary screen, biochemical, luminescence; 1.2% of 330,000 active; purified SENP8, Z-RLRGG-aminoluciferin cleavage; Sentrin-specific protease 8 (Homo sapiens), Q96LD8; inhibition, % at 10 µM; in the data active means inhibition above about 50%
SENP1 inh: human SENP1 catalytic domain inhibitors, primary screen, biochemical, FRET, uHTS; recombinant SENP1 catalytic domain, CyPet-SUMO1-YPet FRET cleavage; inhibition, % at 10 µM; AID 624204, 2012; 0.21% of 360,000 active;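 active means inhibition at least 30% at 10 µM, raw YFP signal under a set limit, fluorescence ratio 0.5 to 1.5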;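 further: 0% = enzyme with DMSO and 100% = no enzyme wells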
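Test system: recombinant human SENP1 catalytic domain, His6-tagged / Medium: pH 8 Tris buffer with EDTA, NaCl, BME, BSA, NP40, catalase / Also added: SUMO1 FRET substrate flanked by Cypet and Ypet, 25 nM / Times: 50 min reaction at room temperature / Signal: FRET, CFP and YFP emission / Control set: no-enzyme low control and enzyme-plus-DMSO high control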
SENP7 block: SENP7 protease inhibitors, primary screen, biochemical, luminescence, uHTS. Sentrin-specific protease 7 (Homo sapiens), Q9BQF6. recombinant SENP7, Z-RLRGG-aminoluciferin luminescence, 40 min. inhibition, % at 5 µM. 1.5% of 330,000 active;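 active means inhibition above about 50% at the single test dose, limit read from the data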;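 further: plate controls were DMSO with enzyme for no effect and no enzyme buffer wells for full effect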
Target sequence (Q9BQF6 706-1050 limits assumed): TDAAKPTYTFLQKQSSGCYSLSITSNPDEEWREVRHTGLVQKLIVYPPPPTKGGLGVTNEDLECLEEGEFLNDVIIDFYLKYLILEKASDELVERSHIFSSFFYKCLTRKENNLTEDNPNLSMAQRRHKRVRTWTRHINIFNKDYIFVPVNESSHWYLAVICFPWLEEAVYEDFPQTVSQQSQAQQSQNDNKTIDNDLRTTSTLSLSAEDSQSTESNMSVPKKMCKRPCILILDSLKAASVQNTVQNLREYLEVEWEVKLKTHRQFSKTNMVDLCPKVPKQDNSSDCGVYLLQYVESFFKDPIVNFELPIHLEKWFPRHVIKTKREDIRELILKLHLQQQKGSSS
SENP6 inh: SENP6 protease inhibitors, primary screen, biochemical, luminescence, uHTS | Sentrin-specific protease 6 (Homo sapiens), Q9GZR1 | Recombinant SENP6 catalytic domain, aminoluciferin luminescence | inhibition, % at 10 µM | 1.8% of 330,000 active;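 active means inhibition above about 50% at the single tested dose, limit read from the data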;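 further: plate controls were DMSO wells with enzyme for no effect and DMSO wells lacking enzyme for full effect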
SENP8 conf: SENP8 protease inhibitors, retest, confirmation, biochemical, luminescence, single concentration; AID 488912, 2010; inhibition, % at 12.5 µM; shares compounds with SENP7 block; Recombinant SENP8, Z-RLRGG-aminoluciferin luminescence, 60 min; 40% of 6,200 active;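 active means mean inhibition across replicates above about 50%, limit read from the data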
SENP6 confirm: SENP6 protease inhibitors, confirmation, biochemical, luminescence, single concentration; shares compounds with SENP7 block; recombinant SENP6, Z-RLRGG-aminoluciferin luminescence; inhibition, % at 12.5 µM; 58% of 6,200 active; AID 488915, 2010
SENP7 conf: SENP7 protease inhibitors, retest, confirmation, biochemical, luminescence, single concentration; shares compounds with SENP7 block; recombinant SENP7, Z-RLRGG-aminoluciferin luminescence, 40 min; 69% of 6,200 active; AID 488917, 2010; inhibition, % at 12.5 µM
Casp3 select: caspase-3 protease inhibitors, confirmation, selectivity assay for SENP inhibitor project, biochemical, single concentration; purified caspase-3, Z-DEVD-aminoluciferin luminescence, 60 min; AID 488918, 2010; inhibition, % at 12.5 µM; shares compounds with SENP7 block; 60% of 6,200 active;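 active means mean inhibition above about 50%, limit read from the data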;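 further: plate controls were enzyme with DMSO for no effect and wells without caspase-3 for full effect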
SENP luc ctr: interferes with luciferase luminescence in SENP counter-screen; 39% of 6,200 active; Pre-incubated SENP8/Z-RLRGG-aminoluciferin, luciferase luminescence interference; AID 488919; shares compounds with SENP7 block; inhibition, % at 12.5 µM;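 active means mean inhibition above about 50% when retested at one dose, limit read from the data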;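 further: plate controls were DMSO wells with completed reaction for no effect and substrate without enzyme for full effect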
The depositor's hits bear a star; x = no result given. Compounds with a hit are over-represented: about 2.6% of the library has one in this group of screens.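 How the source made its calls, unless noted: active means mean inhibition above about 50% in the one-dose retest (limit read from the data); inactive means the rest.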

SMILES	Platelet DG rel	SENP8 block-1	SENP8 block-2	SENP1 inh	SENP7 block	SENP6 inh	SENP8 conf	SENP6 confirm	SENP7 conf	Casp3 select	SENP luc ctr
COc1ccc(-c2nnc(-c3cccs3)o2)cc1OC	10	-318	45	2	68*	63*	58*	56*	86*	81*	20
CCOC(=O)c1ccc(NC(=O)c2cc3ccccc3o2)cc1	2	-10	45	-1	52*	60*	32	53*	60*	43	42
CCc1cc(C(=O)Nc2ccc(S(=O)(=O)NC3=NCCCCC3)cc2)sc1C	0	-11	-1	-3	7	-14	x	x	x	x	x
COc1ccc(-c2nc3ccccc3[nH]2)cc1	38	-25	95*	3	97*	94*	96*	98*	103*	98*	96*
COc1ccc(C(=O)Nc2ccc3ccccc3n2)c(OC)c1OC	2	-37	66*	1	86*	82*	58*	46	57*	45	5
CCOc1ccccc1N1CCN(C(=O)c2cc(-c3cc(OC)ccc3OC)nc3ccccc23)CC1	18	-299	-8	0	-4	-12	x	x	x	x	x
COC(=O)c1cn(CC(C)n2c(=O)c3ccccc3n2Cc2cc(C(C)C)no2)nn1 (stereo not given)	x	-381	x	1	x	x	x	x	x	x	x
N/C(=N\OC(=O)c1ccc(Cl)cc1)c1ccn[nH]1	-5	10	58*	4	79*	73*	80*	77*	92*	87*	83*
CCOc1cc(/C=C2/C(=O)N(c3ccccc3)N=C2C)ccc1OC(=O)c1ccco1	3	66*	7	5	68*	34	-23	-1	-4	-7	-4
O=C(Nc1ccc2c(c1)OCCO2)C1c2ccccc2OCC(=O)N1Cc1ccco1 (stereo not given)	x	8	x	1	x	x	x	x	x	x	x
CCOc1ccc(NC2=CC(=O)C(=O)c3ccccc32)cc1	x	-186	x	0	x	x	x	x	x	x	x
N#CC(=C1CCCC1)c1nc(-c2ccccc2)cs1	1	14	65*	4	65*	77*	5	64*	88*	54*	33
CC(=O)Oc1ccc2c(=O)c(Oc3ccccc3[N+](=O)[O-])coc2c1	-2	23	-2	0	1	-6	x	x	x	x	x
O=C(Nc1ccc(Cl)cc1)Nc1ccccc1Sc1ncc([N+](=O)[O-])s1	27	24	96*	-8	95*	99*	100*	101*	104*	100*	39
CCc1cccc(NC(=S)Nc2cccc3ccccc23)c1	42	-392	43	-12	27	78*	12	8	1	-2	-3
Cc1ccccc1NC(=O)c1cc2ccccn2n1	9	0	62*	-1	67*	-5	72*	70*	89*	87*	74*
Cc1ccnc(NC(=O)Nc2ccc3c(c2)OCO3)c1	7	7	-9	3	70*	36	9	10	12	14	-4
COc1ccc(C2=C(c3ccc(OC)c(OC)c3)CN3CCCCC3C2)cc1 (stereo not given)	x	-16	3	1	-7	-7	x	x	x	x	x
CN(C)c1ccc(/C=C/C(=O)c2ccc3c(c2)OCO3)cc1	x	-381	88*	-42	88*	91*	95*	94*	101*	83*	66*
Cc1cc(OCC(=O)OCC(=O)N(C)c2c(N)n(Cc3ccccc3)c(=O)[nH]c2=O)ccc1Cl	4	0	-2	0	6	-6	x	x	x	x	x
O=C(CCc1nnc(CCc2ccccc2)o1)NC(c1cccnc1)C(F)(F)F (stereo not given)	6	26	-1	-1	2	-12	x	x	x	x	x
COc1ccc(C(=O)Nc2ccc3c(c2)OCCO3)cc1[N+](=O)[O-]	-5	19	-2	0	8	14	x	x	x	x	x
O=C(Nc1nnc(C2CC2)s1)c1cncc(Br)c1	x	-13	-1	0	1	5	x	x	x	x	x
CC1=NN(C(N)=S)C(=O)C1N=Nc1ccccc1O (stereo not given)	-4	13	-4	-1	-9	7	x	x	x	x	x
COc1cccc(-c2nnc(NC(C)=O)o2)c1	-10	-3	-6	1	-6	1	x	x	x	x	x
SMILES	Platelet DG rel	SENP8 block-1	SENP8 block-2	SENP1 inh	SENP7 block	SENP6 inh	SENP8 conf	SENP6 confirm	SENP7 conf	Casp3 select	SENP luc ctr
O=C(O)c1cccc(Nc2ccnc(Nc3cccc(C(=O)O)c3)n2)c1	x	19	90*	2	98*	94*	96*	98*	102*	95*	77*
COc1ccc(COC(=O)c2ccc(Br)c(S(=O)(=O)N3CCOCC3)c2)cc1F	-10	9	-7	3	-16	-22	x	x	x	x	x
Cc1ccc(NCc2nc3ccccc3n2C)cc1	18	-76	12	-5	3	39	x	x	x	x	x
COc1ccc2c(c1)oc(=O)c1cc(OC)ccc12	3	-212	46	-1	80*	65*	42	43	63*	65*	27
COC(=O)[C@]1(Cc2ccccc2)N[C@H](CN(C)C(=O)c2ccc(F)cc2)[C@@H]2C(=O)N(C)C(=O)[C@@H]21	x	14	-13	0	-2	-16	x	x	x	x	x
O=C(CCN1C(=O)/C(=C/c2ccccc2Cl)SC1=S)NN1CCOCC1	-1	14	45	3	52*	37	8	8	8	16	4
C=CCn1c(O)c(N=NC(=S)Nc2ccccc2F)c2ccccc21	4	23	-6	6	-2	9	x	x	x	x	x
Cc1ccc(C(=O)Nc2nc3ccc(S(C)(=O)=O)cc3s2)o1	42	-235	33	-4	60*	-15	56*	54*	84*	86*	64*
C[C@H](CO)N1C[C@H](C)[C@@H](CN(C)C(=O)Nc2ccc(C(F)(F)F)cc2)Oc2ccc(NC(=O)Cn3cnnn3)cc2C1=O	x	1	-12	-3	-3	-13	x	x	x	x	x
